From ChEMBL document CHEMBL1932985, “Identification of biaryl sulfone derivatives as antagonists of the histamine H₃ receptor: discovery of (R)-1-(2-(4'-(3-methoxypropylsulfonyl)biphenyl-4-yl)ethyl)-2-methylpyrrolidine (APD916)” (Bioorg Med Chem Lett, 2012)

Experiments:
[1] = Tmax in Sprague-Dawley rat at 10 mg/kg, po and iv by LC-MS/MS analysis; format: ADME, organism-based; design: dose 10 mg/kg, route oral; settings: in vivo
Outline: (§1)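 Rats were given the compound both IV and PO in a routine PK study. Tmax came from the PO arm and Vss from the IV arm.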

Histamine H3 receptor = Histamine H3 receptor (Rattus norvegicus, UniProt Q9QYN8); experiment: Displacement of N-[3H]-methylhistamine from histamine H3 receptor in rat cortex membranes; format: cell membranes, Membrane
Histamine H3 receptor, sequence (Q9QYN8 whole entry): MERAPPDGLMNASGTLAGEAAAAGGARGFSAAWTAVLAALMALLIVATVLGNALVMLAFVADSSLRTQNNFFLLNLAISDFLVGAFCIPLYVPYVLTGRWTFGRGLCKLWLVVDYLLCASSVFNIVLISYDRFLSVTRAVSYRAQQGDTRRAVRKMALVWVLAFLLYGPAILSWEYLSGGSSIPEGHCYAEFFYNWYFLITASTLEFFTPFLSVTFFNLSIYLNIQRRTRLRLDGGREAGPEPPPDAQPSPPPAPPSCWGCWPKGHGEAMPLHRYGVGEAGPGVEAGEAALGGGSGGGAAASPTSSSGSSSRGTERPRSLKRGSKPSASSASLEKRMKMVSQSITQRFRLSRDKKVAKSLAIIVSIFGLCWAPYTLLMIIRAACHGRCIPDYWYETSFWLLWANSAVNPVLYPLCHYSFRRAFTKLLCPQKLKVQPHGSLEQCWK

[2] = Ratio of drug level in brain to plasma in Sprague-Dawley rat at 10 mg/kg, po and iv after 0.75 to 3 hrs by LC-MS/MS analysis; format: ADME, organism-based; design: dose 10 mg/kg, route oral; settings: read-out: BPR
Outline: (§2)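 Brain (µg/mg) and plasma (µg/mL) levels were measured after oral dosing, with three rats per time point. The b/p ratio was the mean of the nine individual ratios.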

[3] = Cmax in Sprague-Dawley rat plasma at 10 mg/kg, po and iv by LC-MS/MS analysis; format: ADME, organism-based; design: dose 10 mg/kg, route oral
Outline: (§3)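 Rat PK after IV and PO dosing; plasma Cmax, Tmax, IV half-life and Vss determined; oral bioavailability from AUCpo/AUCiv. Metabolite exposure determined after a 3 mg/kg PO parent dose.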

[4] = Half life in Sprague-Dawley rat at 10 mg/kg, iv by LC-MS/MS analysis; format: ADME, organism-based; design: dose 10 mg/kg, route intravenous; settings: in vivo; outline: as §3
Rattus norvegicus [5] = experiment: Volume of distribution at steady state in Sprague-Dawley rat at 10 mg/kg, po and iv by LC-MS/MS analysis; format: ADME, organism-based; design: dose 10 mg/kg, route oral; settings: in vivo; outline: as §1
Rattus norvegicus [6] = experiment: Inhibition of RAMH-induced dipsogenia in po dosed Sprague-Dawley rat administered 30 mins prior to RAMH challenge measured up to 20 mins; format: functional; settings: read-out: MED
Outline: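 Rats given compound orally 0.5 h (or, for duration of action, at selected times up to 6 h) before RAMH 10 mg/kg SC; water consumed over 20 min measured. Screening doses 1 or 0.3 mg/kg PO, also 0.1 mg/kg; duration study at 0.6 mg/kg PO. MED = minimum dose fully inhibiting drinking; means ± SEM.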

[7] = Oral bioavailability in Sprague-Dawley rat at 10 mg/kg by LC-MS/MS analysis; format: ADME, organism-based; settings: in vivo; outline: as §3
[8] = Oral bioavailability in Sprague-Dawley rat at 1 mg/kg by LC-MS/MS analysis; format: ADME, organism-based; settings: in vivo; outline: as §3
[9] = Tmax in Sprague-Dawley rat at 1 mg/kg, po and iv by LC-MS/MS analysis; format: ADME, organism-based; design: dose 1 mg/kg, route oral; settings: in vivo; outline: as §1
[10] = Cmax in Sprague-Dawley rat plasma at 1 mg/kg, po and iv by LC-MS/MS analysis; format: ADME, organism-based; design: dose 1 mg/kg, route oral; outline: as §3
Rattus norvegicus [11] = experiment: Volume of distribution at steady state in Sprague-Dawley rat at 1 mg/kg, po and iv by LC-MS/MS analysis; format: ADME, organism-based; design: dose 1 mg/kg, route oral; settings: in vivo; outline: as §1
[12] = Ratio of drug level in brain to plasma in Sprague-Dawley rat at 1 mg/kg, po and iv after 0.75 to 3 hrs by LC-MS/MS analysis; format: ADME, organism-based; design: dose 1 mg/kg, route oral; settings: read-out: BPR; outline: as §2
[13] = Half life in Sprague-Dawley rat at 1 mg/kg, iv by LC-MS/MS analysis; format: ADME, organism-based; design: dose 1 mg/kg, route intravenous; settings: in vivo; outline: as §3
hERG (KCNH2) = hERG (KCNH2) (Homo sapiens, UniProt Q12809); experiment: Inhibition of human ERG at 3 uM by patch-clamp assay
hERG (KCNH2), sequence (Q12809 whole entry): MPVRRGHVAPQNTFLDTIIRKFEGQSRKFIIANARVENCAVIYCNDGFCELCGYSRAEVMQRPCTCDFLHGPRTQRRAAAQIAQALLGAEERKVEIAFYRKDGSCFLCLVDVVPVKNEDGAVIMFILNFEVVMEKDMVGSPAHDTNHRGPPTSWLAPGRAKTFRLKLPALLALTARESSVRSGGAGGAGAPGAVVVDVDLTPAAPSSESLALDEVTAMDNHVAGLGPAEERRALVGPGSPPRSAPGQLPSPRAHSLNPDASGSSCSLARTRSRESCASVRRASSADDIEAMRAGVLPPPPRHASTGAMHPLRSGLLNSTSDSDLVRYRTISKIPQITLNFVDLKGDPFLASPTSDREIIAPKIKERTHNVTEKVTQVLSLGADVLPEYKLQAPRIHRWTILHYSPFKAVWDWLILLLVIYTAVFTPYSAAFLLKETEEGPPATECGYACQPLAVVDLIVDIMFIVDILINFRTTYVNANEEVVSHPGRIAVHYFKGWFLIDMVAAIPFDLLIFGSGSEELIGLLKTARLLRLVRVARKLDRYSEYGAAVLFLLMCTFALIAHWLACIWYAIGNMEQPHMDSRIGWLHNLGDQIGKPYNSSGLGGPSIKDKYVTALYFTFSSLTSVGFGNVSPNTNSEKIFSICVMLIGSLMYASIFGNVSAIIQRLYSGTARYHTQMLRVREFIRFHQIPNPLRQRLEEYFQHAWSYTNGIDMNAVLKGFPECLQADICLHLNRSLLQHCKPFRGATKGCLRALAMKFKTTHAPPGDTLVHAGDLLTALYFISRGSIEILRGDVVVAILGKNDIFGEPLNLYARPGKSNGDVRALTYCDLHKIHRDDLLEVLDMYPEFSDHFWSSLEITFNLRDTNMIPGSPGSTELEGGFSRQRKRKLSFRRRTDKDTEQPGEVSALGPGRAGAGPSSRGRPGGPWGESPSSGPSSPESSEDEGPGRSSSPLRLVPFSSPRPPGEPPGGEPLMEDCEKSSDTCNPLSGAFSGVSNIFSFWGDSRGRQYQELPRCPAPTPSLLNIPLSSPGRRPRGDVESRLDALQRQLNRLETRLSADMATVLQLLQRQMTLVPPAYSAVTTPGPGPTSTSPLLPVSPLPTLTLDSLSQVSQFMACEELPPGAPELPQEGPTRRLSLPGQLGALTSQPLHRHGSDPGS

[14] = Ratio of drug level in brain to plasma in Sprague-Dawley rat at 3 mg/kg, po and iv after 0.75 to 3 hrs by LC-MS/MS analysis; format: ADME, organism-based; design: dose 3 mg/kg, route oral; settings: read-out: BPR; outline: as §2
[15] = Tmax in Sprague-Dawley rat at 3 mg/kg, po and iv by LC-MS/MS analysis; format: ADME, organism-based; design: dose 3 mg/kg, route oral; settings: in vivo; outline: as §1
[16] = Oral bioavailability in Sprague-Dawley rat at 3 mg/kg by LC-MS/MS analysis; format: ADME, organism-based; settings: in vivo; outline: as §3
Rattus norvegicus [17] = experiment: Volume of distribution at steady state in Sprague-Dawley rat at 3 mg/kg, po and iv by LC-MS/MS analysis; format: ADME, organism-based; design: dose 3 mg/kg, route oral; settings: in vivo; outline: as §1
[18] = Half life in Sprague-Dawley rat at 3 mg/kg, iv by LC-MS/MS analysis; format: ADME, organism-based; design: dose 3 mg/kg, route intravenous; settings: in vivo; outline: as §3
[19] = Cmax in Sprague-Dawley rat plasma at 3 mg/kg, po and iv by LC-MS/MS analysis; format: ADME, organism-based; design: dose 3 mg/kg, route oral; outline: as §3

Work on `C[C@@H]1CCCN1CCc1ccc(-c2ccc(S(C)(=O)=O)cc2)cc1` yielded a Tmax [1] of 4 h, a Ki (Histamine H3 receptor) of 1.3 nM and a Kp [2] of 3.03. The Cmax [3] was 218 ng/mL, the half-life [4] was 3.6 h and the Vdss (Rattus norvegicus [5]) was 19.8 L/kg. The minimal effective dose (Rattus norvegicus [6]) was 0.3 mg/kg and the bioavailability [7] was 100%.

`CC(C)S(=O)(=O)c1ccc(-c2ccc(CCN3CCC[C@H]3C)cc2)cc1` gave a Ki (Histamine H3 receptor) of 2.65 nM.

`C[C@@H]1CCCN1CCc1ccc(-c2ccc(S(=O)(=O)CCO)cc2)cc1` showed a bioavailability [8] of 53.6%, a Tmax [9] of 0.5 h and a Cmax [10] of 122 ng/mL. The Vdss (Rattus norvegicus [11]) was 5 L/kg, the Ki (Histamine H3 receptor) was 1.2 nM and the Kp [12] was 0.72. It also gave a minimal effective dose (Rattus norvegicus [6]) of 1 mg/kg and a half-life [13] of 3.2 h.

Compound `CCOCCS(=O)(=O)c1ccc(-c2ccc(CCN3CCC[C@H]3C)cc2)cc1` has a Ki (Histamine H3 receptor) of 1 nM, a minimal effective dose (Rattus norvegicus [6]) of 0.3 mg/kg and an inhibition at 3 µM (hERG (KCNH2)) of 45%.

With `COCCS(=O)(=O)c1ccc(-c2ccc(CCN3CCC[C@@H]3C)cc2)cc1` the Ki (Histamine H3 receptor) was 13.2 nM.

Compound `COCS(=O)(=O)c1ccc(-c2ccc(CCN3CCC[C@H]3C)cc2)cc1` has a Ki (Histamine H3 receptor) of 2.44 nM.

Compound `C[C@@H]1CCCN1CCc1ccc(-c2ccc(S(=O)(=O)C3CCOCC3)cc2)cc1` has a Ki (Histamine H3 receptor) of 1.1 nM and a minimal effective dose (Rattus norvegicus [6]) of 1 mg/kg.

`C[C@@H]1CCCN1CCc1ccc(-c2ccc(S(=O)(=O)C3CCCC3)cc2)cc1` gave a Ki (Histamine H3 receptor) of 1 nM.

Compound `CCS(=O)(=O)c1ccc(-c2ccc(CCN3CCC[C@H]3C)cc2)cc1` has a Kp [14] of 1.75, a Ki (Histamine H3 receptor) of 0.9 nM and a Tmax [15] of 0.3 h. For the same compound, the minimal effective dose (Rattus norvegicus [6]) was 0.3 mg/kg, the bioavailability [16] was 46% and the Vdss (Rattus norvegicus [17]) was 14.3 L/kg. It also gave a half-life [18] of 1.4 h and a Cmax [19] of 57 ng/mL.
